Assay outcomes: PubChem BioAssay, The Scripps Research Institute Molecular Screening Center
LEDGF integ inh: blockers of LEDGF/p75-dependent integrase strand transfer – biochemical, TR-FRET, high throughput, primary screen. inhibition, % at 3.7 µM. TR-FRET IN-LEDGF/p75 DNA integration, Eu/Cy5. AID 743269, 2014. 370,000 tested, 0.64% active. HIV-1 integrase (with human LEDGF/p75);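 active = inhibition above the screen-wide mean plus 3 SD, cut at about 13% in these data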;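 also: signal is the Cy5 over europium emission ratio at 671 and 618 nm; 0% = plate median of compound wells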
MBD2 inh: inhibitors of MBD2 binding to methylated DNA, primary screen, biochemical, TR-FRET, DNA-binding domain, human. MBD2 binding to methylated oligonucleotide. 370,000 tested, 0.31% active. AID 686964, 2013. inhibition, % at 4.4 µM. Methyl-CpG-binding domain protein 2 (Homo sapiens), Q9UBB5; in the data active = inhibition above about 13%
Target sequence (Q9UBB5 whole entry, looked up, the tested form may be a part): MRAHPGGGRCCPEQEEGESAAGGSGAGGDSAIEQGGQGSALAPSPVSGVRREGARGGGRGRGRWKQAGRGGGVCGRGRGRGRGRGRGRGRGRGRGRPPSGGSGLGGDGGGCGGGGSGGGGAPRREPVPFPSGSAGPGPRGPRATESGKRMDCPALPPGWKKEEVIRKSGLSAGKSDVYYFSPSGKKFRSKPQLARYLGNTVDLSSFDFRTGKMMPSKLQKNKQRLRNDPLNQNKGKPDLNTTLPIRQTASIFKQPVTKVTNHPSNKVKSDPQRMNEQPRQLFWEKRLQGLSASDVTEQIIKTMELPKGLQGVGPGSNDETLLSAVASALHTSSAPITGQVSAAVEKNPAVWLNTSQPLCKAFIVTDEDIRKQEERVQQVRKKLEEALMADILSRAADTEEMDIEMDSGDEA
SIAE inh: human SIAE inhibitors, primary screen, biochemical, fluorescence polarization, FP-Rh probe, 1536-well HTS; inhibition, % at 9.66 µM; 370,000 tested, 0.69% active; SIAE FP-Rh probe binding; AID 1053197, 2014;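 active = inhibition above a cutoff: mean of compounds within the control limits plus 3 SD of those, cut at about 17% in these data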;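 also: 0% = plate median of compound wells and 100% = probe without SIAE protein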
UHRF1 binding: UHRF1 methylated DNA binding inhibitors, primary screen, counter-screen for MBD2 inhibitor project, biochemical, TR-FRET, human UHRF1, single concentration; E3 ubiquitin-protein ligase UHRF1 (Homo sapiens), Q96T88; inhibition, % at 4.4 µM; UHRF1 binding to methylated oligo; 370,000 tested, 0.75% active; in the data active = inhibition above about 21%;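 also: UHRF1 SRA domain binding a hemimethylated CpG hairpin DNA probe; 0% = median of test compound wells and 100% = reference inhibitor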
TDP2 absorb: human TDP2 enzyme inhibitors, primary screen, biochemical, epi absorbance, recombinant enzyme; Tyrosyl-DNA phosphodiesterase 2 (Homo sapiens), O95551; 370,000 tested, 0.34% active; inhibition, % at 12.8 µM; T5PNP hydrolysis, p-nitrophenol absorbance 415 nm; AID 720702, 2013;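 active = inhibition above the mean of all tested compounds plus 3 SD, set per campaign, cut at about 25% in these data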;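 also: 0% = DMSO with enzyme and 100% = buffer with substrate but no TDP2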
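Test system: Human TDP2 enzyme | Reagent: 5 mM T5PNP | Compound dosing: 12.8 µM single point, 1% DMSO | Incubation: Enzyme reaction with compound for 2 h at 37 °C | Technique: p-Nitrophenol epi absorbance | Read-out: % inhibition relative to enzyme-containing and enzyme-free wells | Benchmarks: High control without enzyme, low control DMSO plus TDP2 | Replicates: Singlicate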
PRMT1 FP inh: PRMT1 methyltransferase inhibitors, primary screen, biochemical, fluorescence polarization; Protein arginine N-methyltransferase 1 (Homo sapiens), Q99873; recombinant PRMT1, activity-based probe fluorescence polarization; inhibition, % at 2.79 µM; 370,000 tested, 1.3% active; AID 652257, 2013;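 active = inhibition above about 21% made by adding two undisclosed values, limit read from the data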
PRMT1 inh conf: PRMT1 methyltransferase inhibitors, confirmation, biochemical, fluorescence polarization, triplicate; shares compounds with PRMT1 FP inh; recombinant His-PRMT1, activity-based probe fluorescence polarization; inhibition, % at 2.79 µM; 3,300 tested, 42% active;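 active = mean inhibition across replicates above the hit cutoff derived for the earlier primary screen, cut at about 22% in these data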
The depositor's hits bear a star. An excerpt weighted towards active compounds, which were near 3.3% of everything screened.

SMILES	LEDGF integ inh	MBD2 inh	SIAE inh	UHRF1 binding	TDP2 absorb	PRMT1 FP inh	others
O=C1NC(=O)[C@]2(Cc3ccccc3N3CCN(c4ccccc4)CC32)C(=O)N1c1ccccc1 (stereo partly specified)	6	-1	-5	1	-20	4
COc1cc2c(cc1O)C[C@H]1NCCc3cc4c(c-2c31)OCO4	1	23*	3	30*	-10	0
CN(C)c1ccc(/C=C/C=C/c2sc3ccccc3[n+]2C)cc1	-10	-23	-36	-4	-4	0
CN(C)c1nc(-c2ccccc2)[n+](C)s1	1	3	4	-3	5	34*	PRMT1 inh conf=22*
c1cncc(-c2ccc3n2Cc2cnnn2-c2ccccc2-3)c1	2	-3	-2	0	-8	2
CCOC(=O)[C@]12Cc3cc(C)ccc3[C@H]1N(Cc1ccccc1)C(=O)c1cc(F)c(F)cc12	-1	1	-3	0	-6	0
C=CCN1C(=O)/C(=C/c2ccc(N3CCOCC3)o2)C(=O)NC1=S	-4	-8	-16	-5	-2	-5
COc1ccccc1/C=C1\C(=O)NC(=S)N(c2ccccc2)C1=O	5	-2	1	1	-10	38*	PRMT1 inh conf=21*
Cc1ccc(-c2nc(N3CCOCC3)s[n+]2-c2ccccc2)cc1	3	2	10	0	8	3
O=C1NC(=O)N(c2cccc(Cl)c2)C(=O)/C1=C\c1ccc(Sc2nc3ccccc3[nH]2)o1	20*	-1	-370	12	0	33*	PRMT1 inh conf=42*
NCC(CC(=O)O)c1ccc(Cl)cc1 (stereo unspecified)	1	9	-1	25*	2	3
CCOc1ccc(-n2c(O)c(C=Nc3ccc(N(CC)CC)cc3)c(=O)[nH]c2=O)cc1	2	2	7	-9	13	3
O=C1NCN(c2ccccc2)C12CCN(C(c1cc3ccccc3o1)c1nnnn1C1CCCCC1)CC2 (stereo unspecified)	-2	8	2	23*	5	0
O=C(CNC(=O)OCc1ccccc1)NC(Cc1ccccc1)P(=O)(Oc1ccccc1)Oc1ccccc1 (stereo unspecified)	-1	3	8	-3	5	1
S=P(c1ccccc1)(c1ccccc1)c1cnc2ccccn12	1	0	-5	2	-5	-1
O=C1NC(=O)N(c2ccccc2)C(=O)/C1=C/c1coc2ccc(O)cc2c1=O	8	5	-22	27*	5	9
COc1ccc(-n2c(/C=C/c3ccc(O)cc3)nc3ccccc3c2=O)cc1	-3	-3	-4	0	4	2
CCOC(=O)[C@]12Cc3cc(C)ccc3[C@H]1N(C1CCCCC1)C(=O)c1cc(OC)ccc12	1	5	-4	3	-9	3
CC1=NCCc2c1[nH]c1cc(O)ccc21	-1	-12	11	-11	0	119*	PRMT1 inh conf=125*
CN1CCN(CC(=O)Nc2ccc(Cl)cc2C(=O)c2ccccc2)CC1	4	4	6	1	6	-2
CCCCNC(C)Cc1ccccc1 (stereo unspecified)	-2	4	-2	0	1	2
O=C(NC(Cc1ccccc1)P(=O)(O)Oc1ccccc1)OCc1ccccc1 (stereo unspecified)	7	-5	5	-3	8	-6
O=C(NC(=S)N1C[C@H]2C[C@H](C1)c1cccc(=O)n1C2)c1ccc(Cl)cc1Cl	0	4	-5	91*	0	4
CCOC(=O)CC(SP1(=S)OCC2(CCCCC2)CO1)C(=O)OCC (stereo unspecified)	-5	0	-3	1	2	25*	PRMT1 inh conf=18
O=C(O)c1cc2ccccc2n1C1CCN(Cc2ccccc2)CC1	-1	4	4	-1	5	-1
SMILES	LEDGF integ inh	MBD2 inh	SIAE inh	UHRF1 binding	TDP2 absorb	PRMT1 FP inh	others
COc1cccc(C(c2nnnn2Cc2ccccc2)N2CCC3(CC2)C(=O)NCN3c2ccccc2)c1OC (stereo unspecified)	1	-2	-4	-2	-1	1
Nc1c2c(nc3ccccc13)CCN(Cc1ccccc1)C2	-5	-4	-1	-15	5	44*	PRMT1 inh conf=9
Nc1cc(Cl)c2nonc2c1[N+](=O)[O-]	-3	-9	-10	-22	-7	41*	PRMT1 inh conf=10
CN1C(=O)C(=Cc2c(OCc3cnc(Cl)s3)ccc3ccccc23)C(=O)N(C)C1=O	2	4	-14	1	-4	44*	PRMT1 inh conf=-1
Clc1cccc(N2Cc3ccccc3-n3nncc3C2)c1	8	2	8	-2	5	-1
COc1ccc(/C=C2/C(=O)N(Cc3ccco3)C(=O)N(C(C)C)C2=O)cc1	33*	1	-22	32*	-9	5
N#CC1=C(N)Oc2c(c(=O)oc3ccccc23)C1c1ccc(OC(=O)N2CCOCC2)cc1 (stereo unspecified)	1	4	5	38*	-4	-1
CC(C)COC(=O)c1ccccc1C(=O)OCC(C)C	-3	0	-5	-1	0	1
COc1ccccc1C=C1C(=O)NC(=S)NC1=O	1	-3	3	2	-2	30*	PRMT1 inh conf=39*
Fc1ccc(CCNCc2ccc(Br)cc2)cc1	2	2	-7	35*	4	-2
Cc1ccccc1CCC[C@H](CC1CCCCC1)CN(C)C(=O)Oc1ccccc1	-1	2	1	-2	15	0
N#CC1c2ccccc2-n2nncc2CN1C(=O)c1cccnc1 (stereo unspecified)	-3	-1	1	1	5	-3
CCOC(=O)[C@]12Cc3c(cc(OC)c(OC)c3OC)[C@H]1N(C)C(=O)c1cc(OC)ccc12	-2	-2	1	1	8	2
CCN1C(=O)C(=C2C=C(C)N(Cc3ccco3)C(C)=C2)C(=O)N(CC)C1=S	-3	1	-8	4	2	1
Cc1cc(/C=C2\C(=O)NC(=O)N(c3cccc(Br)c3)C2=O)c(C)n1C	1	1	-3	7	5	-1
S=P(N1CCCCCC1)(N1CC1)N1CC1	-4	1	12	0	2	30*	PRMT1 inh conf=-4
Fc1cccc(-c2ccc3c(c2)CNCc2cnnn2-3)c1	3	-3	-5	-1	-2	-2
